The text below walks through data of ChEMBL document CHEMBL1143371, “2-Aminoimidazoles inhibitors of TGF-beta receptor 1” (Bioorg Med Chem Lett, 2009).

The target in data set [1] is T1, TGF-beta receptor type-1 (Homo sapiens, UniProt P36897).
T1 sequence (P36897 whole entry): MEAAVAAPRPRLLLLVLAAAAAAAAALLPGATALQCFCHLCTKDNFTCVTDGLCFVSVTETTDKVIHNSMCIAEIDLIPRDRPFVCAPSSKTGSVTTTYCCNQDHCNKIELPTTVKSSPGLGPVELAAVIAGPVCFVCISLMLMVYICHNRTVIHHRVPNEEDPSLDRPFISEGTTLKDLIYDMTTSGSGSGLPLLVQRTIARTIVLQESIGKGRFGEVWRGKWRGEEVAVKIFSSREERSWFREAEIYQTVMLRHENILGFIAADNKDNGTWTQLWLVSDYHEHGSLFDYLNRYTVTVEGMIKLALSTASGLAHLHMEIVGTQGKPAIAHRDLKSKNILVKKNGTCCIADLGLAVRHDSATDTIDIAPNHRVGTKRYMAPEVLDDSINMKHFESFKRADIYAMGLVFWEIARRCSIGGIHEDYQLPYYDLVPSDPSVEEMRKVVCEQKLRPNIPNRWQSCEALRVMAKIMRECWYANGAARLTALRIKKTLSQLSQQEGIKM
The data set can be described thus: Inhibition of TGFBR1 transfected in human HepG2 cells after 24 hrs by plasminogen activator inhibitor-luciferase reporter gene assay. The class given is cell-based.

The target in data set [2] is Mitogen-activated protein kinase 14 (Homo sapiens, UniProt Q16539). The data set can be described thus: Inhibition of p38alpha.
Mitogen-activated protein kinase 14, sequence (Q16539 whole entry): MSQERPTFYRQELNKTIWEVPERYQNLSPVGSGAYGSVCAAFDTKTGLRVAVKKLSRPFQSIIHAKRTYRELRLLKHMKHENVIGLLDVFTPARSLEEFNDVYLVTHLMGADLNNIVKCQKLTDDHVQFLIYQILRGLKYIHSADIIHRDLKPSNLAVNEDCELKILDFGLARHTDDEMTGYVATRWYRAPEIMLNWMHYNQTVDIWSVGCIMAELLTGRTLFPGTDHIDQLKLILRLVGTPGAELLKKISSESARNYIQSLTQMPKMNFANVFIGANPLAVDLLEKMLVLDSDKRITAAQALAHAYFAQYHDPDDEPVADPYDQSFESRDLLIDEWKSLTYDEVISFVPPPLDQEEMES
For data set [3], the target named is T1, TGF-beta receptor type-1. The data set can be described thus: Binding affinity to human TGFBR1.
A short description of data set [4]: Bioavailability in iv and po dosed Sprague-Dawley rat. Format: ADME, organism-based. Particulars: in vivo. The essentials:
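Fasted male Sprague–Dawley rats were dosed iv and po. […] Depending on the compound, the vehicle was 20% captisol or NMP/H₂O (1/1).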

Data set [5] is described as follows: Half life in iv dosed Sprague-Dawley rat. The class given is ADME, organism-based. The settings on record: in vivo. The procedure, abridged: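 Half-life was measured in fasted male Sprague–Dawley rats and is the mean of 4 iv experiments. Depending on the compound, the vehicle was 20% captisol or NMP/H₂O (1/1).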

One may read the EC50 as the concentration giving half of the maximal effect. As usually defined, the Ki is the dissociation constant of the complex between target and ligand, obtained from inhibition or displacement. A high value points to lower affinity. With `COCC(=O)Nc1nc(-c2ccc(F)c(C)n2)c(-c2ccc3nccnc3c2)[nH]1`, the EC50 came out at 61 nM in data set [1] and 15000 nM in data set [2]. The Ki in data set [3] is 7.2 nM.

The term bioavailability denotes the share of a dose that reaches the circulation, judged against a reference dose that is usually intravenous. What is called half-life is how long it takes for the measured level to halve. A lower half-life goes with rapid decline. On to `CC(=O)Nc1nc(-c2cccc(C)n2)c(-c2ccc3ncnn3c2)[nH]1`, for which the EC50 in data set [1] is 165 nM; in data set [2], 57800 nM. Moreover, in data set [4], the bioavailability was 100%. Besides, the half-life in data set [5] is 7.1 h. In data set [3], this compound registered a Ki of 2.95 nM.

By IC50 is commonly meant the concentration needed to halve the response being measured. Higher therefore signals weaker potency in that assay. In the case of `Cc1nc(-c2nc(N)[nH]c2-c2ccc3nccnc3c2)ccc1F`, the results for the IC50 in data set [1] and in data set [2] were 33.5 nM and 12500 nM, respectively. For the same compound, the bioavailability in data set [4] was 28%. Also, in data set [5], the half-life is 0.6 h. In data set [3], the Ki came to 0.7 nM.

With `Cc1nc(-c2nc(N3CCOCC3)[nH]c2-c2ccc3ncnn3c2)ccc1F`, the EC50 in data set [1] is 513 nM; in data set [2], 46300 nM. In data set [4], this compound displayed a bioavailability of 25%. This compound showed a half-life in data set [5] of 0.4 h. The compound further returned an inhibitory constant (Ki) in data set [3] of 15 nM.

As to `CCC(=O)Nc1nc(-c2ccc(F)c(C)n2)c(-c2ccc3nccnc3c2)[nH]1`, the EC50 in data set [1] is 156 nM; in data set [2] it was 13500 nM. The same compound came in with a Ki in data set [3] of 8.8 nM.

Compound `Cc1nc(-c2nc(N3CCCCC3)[nH]c2-c2ccc3ncnn3c2)ccc1F` showed a Ki in data set [3] of 53.2 nM.

Consider `CC(=O)N1CCN(c2nc(-c3ccc(F)c(C)n3)c(-c3ccc4ncnn4c3)[nH]2)CC1`, for which the EC50 in data set [1] was 1220 nM; in data set [2] it was 14200 nM. The compound further came in with a Ki in data set [3] of 15.2 nM.

Take `Cc1nc(-c2nc(NC(=O)C(C)C)[nH]c2-c2ccc3nccnc3c2)ccc1F`: the Ki in data set [3] is greater than 28000 nM.

`CC(=O)Nc1nc(-c2ccc(F)c(C)n2)c(-c2ccc3ncnn3c2)[nH]1`: the figures for the EC50 in data set [1] and in data set [2] were 111 nM and 28100 nM, respectively. The compound also registered a Ki in data set [3] of 2.07 nM.

For `CC(=O)Nc1nc(-c2ccc(F)c(C)n2)c(-c2ccc3nccnc3c2)[nH]1`, the figures for the concentration for a half-maximal effect (EC50) in data set [1] and in data set [2] were 180 nM and 14800 nM, respectively. In data set [4], this compound displayed a bioavailability of 66%. Moreover, the half-life in data set [5] is 7.8 h.

As to `COCCC(=O)Nc1nc(-c2ccc(F)c(C)n2)c(-c2ccc3nccnc3c2)[nH]1`, the EC50 in data set [1] was found to be 148 nM; in data set [2], 14800 nM. The same compound came in with a bioavailability in data set [4] of 41%. This compound gave a half-life in data set [5] of 13.2 h. The compound further yielded a Ki in data set [3] of 19 nM.

On to `Cc1cccc(-c2nc(N)sc2-c2ccc3nccnc3c2)n1`, for which the EC50 in data set [1] was 80 nM; in data set [2], 22000 nM. This compound displayed a bioavailability in data set [4] of 87%. The compound further gave a half-life in data set [5] of 7.4 h. In data set [3], affinity was put at a Ki of 0.33 nM.

`Cc1nc(-c2nc(N3CCN(S(C)(=O)=O)CC3)[nH]c2-c2ccc3ncnn3c2)ccc1F`: the half-maximal effective concentration (EC50) in data set [1] was determined as 414 nM; in data set [2], 41200 nM. In data set [3], this compound showed a Ki of 3 nM.

`Cc1nc(-c2nc(N3CCN(C)CC3)[nH]c2-c2ccc3ncnn3c2)ccc1F`: the results for the 50% effective concentration (EC50) in data set [1] and in data set [2] were 344 nM and 10900 nM, respectively. In addition, the Ki in data set [3] is 16.4 nM.
